A selection: hits, their analogues and other compounds. The true share with any hit is near 2.3%.
Rtt109 Vps75: inhibitors of C. albicans Rtt109/Vps75 HAT, primary screen, biochemical, ThioGlo CoA-SH fluorescence, plate reader. purified Rtt109/Vps75, 4 h. Histone acetyltransferase RTT109 (Candida albicans (strain SC5314 / ATCC MYA-2876)), …. actives 0.16% (n = 330,000). inhibition, % at 34.9 µM;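 active means inhibition of at least 50% in every replicate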
Target sequence (Q5AAJ8 whole entry, looked up): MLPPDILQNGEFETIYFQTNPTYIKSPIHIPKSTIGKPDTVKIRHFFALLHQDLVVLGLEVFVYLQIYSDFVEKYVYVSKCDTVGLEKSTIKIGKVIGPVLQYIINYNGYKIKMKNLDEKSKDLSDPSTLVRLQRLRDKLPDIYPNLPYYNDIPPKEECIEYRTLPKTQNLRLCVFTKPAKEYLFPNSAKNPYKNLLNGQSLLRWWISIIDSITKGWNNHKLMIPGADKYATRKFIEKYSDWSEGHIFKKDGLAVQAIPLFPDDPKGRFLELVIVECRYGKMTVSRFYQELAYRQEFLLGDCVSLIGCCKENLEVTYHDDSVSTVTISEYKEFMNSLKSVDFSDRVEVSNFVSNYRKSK
Glyco luc inh: increase of ERlucT glycosylation luciferase signal, primary screen, N-linked glycosylation inhibitor project, D54 ERlucT cells, luminescence, set 2; D54 ERlucT glycosylation luciferase reporter, 24 h; percent of 100 nM tunicamycin response; actives 0.23% (n = 360,000); reporter increase, % at 12.5 µM;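 active means mean luciferase reporter signal, scaled so untreated is 0 and the glycosylation-blocking control 100, at or above a set limit in every replicate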;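 further: luciferase carries N-glycosylation sites so blocking glycosylation raises the light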
HIV Env fusion: inhibitors of HIV-1 Env-driven cell-cell fusion, primary screen, HeLa-JRFL effector, CEM21 target cells, luciferase. inhibition, % at 12.3 µM. actives 1.1% (n = 360,000);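 active means mean replicate inhibition score of at least 50 and every replicate individually at or above 50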
Arr AP2 block: inhibitors of beta-arrestin/AP2 binding, primary screen, biochemical, GPCR trafficking, flow cytometry | beta-arrestin 1 C-terminal peptide binding to AP2 beta2-adaptin appendage (human) | FITC-arrestin peptide / GST-AP2 beads; AP2 beta2 appendage carries R879A mutation | inhibition, % at 10 µM | actives 0.31% (n = 340,000) | AID 504490, 2011;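 active means inhibition above a set limit, near 3 SD of compounds lacking own fluorescence, cut at about 54% in these data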
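Material – GST-tagged AP2 beta2-adaptin appendage (R879A) on 4 µm glutathione beads · Probe or stimulus – fluorescein-tagged arrestin peptide at 50 nM final · Timing – 12 min plus 1 h, RT · Detection – bead flow cytometry, FITC channel · Read-out basis – inhibition as reduced fluorescein signal on beads, percent · Medium – PBS plus Tween 20 (0.05%) and BSA (0.1%)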
PfHsp90 yeast 2: growth inhibition of PfHsp90-expressing yeast, primary screen, antimalarial PfHsp90 inhibitor project, S. cerevisiae, BacTiter-Glo luminescence, single point, set 2; BacTiter-Glo ATP, 48 h; yeast lacking PDR1 and PDR3 efflux regulators; inhibition, % at 9.4 µM; actives 0.32% (n = 310,000); AID 504621, 2011;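 active means every replicate shows inhibition above about 80%, whatever the replicate mean, limit read from the data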
PAX8 reporter: inhibitors of PAX8-driven TPO luciferase reporter, primary screen, RMG-I cells, single concentration; AID 652154, 2013; SteadyGlo, 24 h; actives 1.2% (n = 360,000); inhibition, % at 12.6 µM;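 active means mean replicate inhibition at least 60% with every replicate also reaching 60%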;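 further: luciferase light reporting Pax8 driven TPO promoter activity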
Hits are given with their value; i = inactive; nt = no result shown; [ ] = remark or other dose.

SMILES	Rtt109 Vps75	Glyco luc inh	HIV Env fusion	Arr AP2 block	PfHsp90 yeast 2	PAX8 reporter
CCOc1cc(-c2cn(S(=O)(=O)c3cccc4nsnc34)nc2N)cc(OCC)c1OCC	i	i	66	i	nt	nt
O=C(C[C@H]1C[C@H]2c3cc(NC(=O)Cc4ccncc4)ccc3O[C@H]2[C@H](CO)O1)NCc1cc(F)ccc1F	nt	nt	i	nt	nt	i
O=C1[C@H](Cc2ccccc2)NCCCC[C@@H](c2ccco2)N1Cc1ccccc1	i	i	58	i	i	i
COCCNC(=O)C[C@@H]1CC[C@@H](NS(=O)(=O)c2ccc(C)cc2)[C@@H](CO)O1	nt	nt	i	nt	nt	i
COc1ccc(C(=O)Nc2ccc3c(c2)C(=O)N(C)C[C@@H](OC)[C@H](C)CN[C@@H](C)CO3)cc1	nt	nt	i	nt	nt	i
O=C(C[n+]1cc(-c2ccc(Cl)c(Cl)c2)n2c1CCC2)N1c2ccccc2Sc2ccccc21	57	i	nt	nt	i	i
C[C@H]1CN([C@@H](C)CO)C(=O)c2cccc(NC(=O)Nc3ccc(C(F)(F)F)cc3)c2O[C@@H]1CN(C)C(=O)Nc1cccc2ccccc12	nt	nt	i	nt	nt	nt
CCNc1ncnc2c1cnn2C1CCCO1 (stereo not drawn)	i	i	74	i	i	i
COc1cc(OC)c2c(-c3cccc(-c4ccc(OC)c(F)c4)c3)cc(=O)oc2c1	i	i	i	i	i	89
CCCNC(=O)COC(=O)/C=C/c1ccc2c(c1)OCO2	i	i	nt	i	i	69.2
CC1=C(C(=O)OCc2ccc3c(c2)OCO3)C(c2ccc(Cl)cc2)NC(=O)N1 (stereo not drawn)	i	i	nt	i	i	nt
COc1ccc(CN(C)C(C)C(=O)Nc2ccc(S(=O)(=O)N3CCCCC3)cc2)c(OC)c1 (stereo not drawn)	i	i	i	i	i	nt
C[C@H](CO)N1C[C@H](C)[C@H](CN(C)S(=O)(=O)c2cccs2)Oc2ccc(NC(=O)Nc3cccc4ccccc34)cc2CC1=O	nt	nt	75[16.7 µM]	nt	nt	i
Cn1c(N)c(C(=O)COC(=O)c2ccc([N+](=O)[O-])o2)c(=O)n(C)c1=O	i	i	i	i	i	i
COc1ccc2[nH]c3c(c2c1)CCC/C3=N\N	i	i	i	i	i	i
CN1C(=O)c2cc(NC(=O)C3CCOCC3)ccc2OC[C@H]2O[C@H](CC(=O)NCc3ccc4c(c3)OCO4)CC[C@@H]21	nt	nt	i	nt	nt	i
Cc1ccc2nc(Cl)c3nnnn3c2c1	i	i	nt	i	107	nt
CC(=O)NC[C@H]1[C@H](c2ccc(-c3ccccc3)cc2)[C@H](CO)N1C(=O)C1CC1	nt	nt	nt	nt	nt	i
Cc1cccc2c(N)c3c(nc12)N(C)CC3	i	30	i	i	i	i
COc1cc(/C=C/C(=O)Nc2nnc(CC(C)(C)C)s2)cc(OC)c1OC	i	i	i	i	i	i
CCn1c(C)c(CS(=O)(=O)c2ccccc2)[nH]c1=O	118.8	i	i	i	i	i
CN1C(=O)c2cc(NC(=O)c3ccc(F)c(F)c3)ccc2OC[C@@H]2O[C@@H](CC(=O)N3CCOCC3)CC[C@@H]21	nt	nt	i	nt	nt	i
COc1ccc(C(=O)C2CCN(C(=O)c3ccc(C)cc3)CC2)cc1	i	i	86	i	i	i
COc1ccc(S(=O)(=O)N(C)C[C@@H]2OCCCC[C@H](C)Oc3ccc(NC(=O)Nc4ccc(F)cc4)cc3C(=O)N([C@H](C)CO)C[C@H]2C)cc1	nt	nt	i	nt	nt	67
O=C(Cc1ccccn1)NCC[C@H]1CC[C@H](NC(=O)Nc2ccc(C(F)(F)F)cc2)[C@H](CO)O1	nt	nt	i	nt	nt	69.4
SMILES	Rtt109 Vps75	Glyco luc inh	HIV Env fusion	Arr AP2 block	PfHsp90 yeast 2	PAX8 reporter
Cc1cccc(C(=O)O/N=C(\N)c2ccccn2)c1	i	i	i	i	i	84
CCc1ccc(OCC(=O)Nc2cccc3nsnc23)cc1	i	i	i	i	i	i
COc1cccc(-c2cc(NC=O)c3ncc(-c4ccc(OC)c(OC)c4)n3c2)c1	nt	i	i	nt	nt	i
O=[N+]([O-])c1ccc(COc2ccc(-c3[nH]ncc3-c3ccccc3)c(O)c2)cc1	i	i	i	i	i	i
C[C@H](CO)N1C[C@H](C)[C@@H](CN(C)S(=O)(=O)c2ccc(F)cc2)OCCCC[C@H](C)Oc2ccc(NC(=O)CCC(F)(F)F)cc2C1=O	nt	nt	i	nt	nt	i
CCOc1ccc2nc(NC(=O)c3ccoc3C)sc2c1	i	i	nt	i	79	nt
O=C(C/C=N/OCc1ccc(Cl)cc1Cl)c1ccc(Cl)cc1	i	i	i	i	i	i
Cc1ccc(N2C(=O)N3[C@H](c4cccc(C)c4)[C@@H]4C(=O)N(Cc5ccccc5)C(=O)[C@@H]4[C@]3(C)C2=O)cc1	i	i	81	i	i	i
COc1ccc(NC(=O)CSc2nc(N)c(C(=O)Nc3ccc(N(C)C)cc3)s2)cc1	i	i	nt	i	i	nt
Oc1ccc(-c2nc3ccc4ccccc4c3c3c2CCC3)cc1O	i	i	i	i	98	i
COc1ccc(C(=O)Nc2ccc3c(c2)C(=O)N(C)C[C@@H](OC)[C@@H](C)CN(C)[C@@H](C)CO3)cc1	nt	nt	i	nt	nt	i
O=C(Cc1ccncc1)Nc1ccc2c(c1)[C@@H]1C[C@@H](CC(=O)NC3CCCC3)O[C@H](CO)[C@@H]1O2	nt	nt	i	nt	nt	i
O=C(NCC1CC1)[C@@H]1[C@@H](CO)[C@@H]2Cn3c(ccc(-c4ccccc4)c3=O)[C@@H]2N1CC1CC1	nt	nt	nt	nt	nt	i
